Consider 14 compounds from PubChem BioAssay.

Calls of active or inactive are those of the source.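 How the source made its calls, unless noted: active means viability at or below 10% of carrier control in both of two separate runs; inconclusive means viability at or below 10% in only one of the two runs; inactive means the rest.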

The viability is a read-out of living cells in per cent, often relative to untreated cells. What is called inhibition is the change of the read-out against control, counted positive when it falls.

Test [1] in a line: Her2 expression decrease, cell viability multiplex – SKBR3 breast tumor cells, AlphaScreen, ATP viability, primary screen (AID 461;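 active means Her2 level under about 52% in both replicate screens, with viability over 70% of control, limit read from the data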;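 on Her2 level: lower value means less Her2 protein in the cells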;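 on viability: percent of carrier control wells set as 100% viability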). The conditions noted are these: SKBR3 Her2 protein level, 18-24 h, measured here: SKBR3 viability, ATP luminescence, at 10 µM.
Test [2] concerns the target Receptor tyrosine-protein kinase erbB-2 (Homo sapiens) (UniProt P04626). The test is described as above. To be noted: 18-24 h, at 10 µM, stronger effect = lower value.
The nature of test [3]: reduced viability of SK-BR-3 breast cancer cells – cell-based, 24 h, human, pilot screen (AID 572).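 Further: compound exposure lasted between 18 and 24 h rather than exactly 24 h; 100% = carrier-treated control wells.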 The conditions noted are these: SK-BR-3 viability, CellTiter-Glo luminescence, at 10 µM, stronger effect = lower value.
A short description of test [4]: HUVEC growth inhibition – cell-based, human, primary screen (AID 575;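 active means viability at or below 30% in both replicate assays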;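 further: 100% = median of untreated cell wells with 0.1% DMSO on each plate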). To be noted: HUVEC proliferation, CellTiter-Glo luminescence, 72 h; at 10 µM; stronger effect = lower value. In outline: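 system = HUVEC primary cells | amount = 1250 cells/well | buffer or medium = supplemented EBM, 2% fetal bovine serum | dosing = single-point 10 µM, DMSO 0.1% final | times = 72 h compound incubation | detection = CTG luminescence | read-out = % viability relative to median vehicle-well signal on each plate | control set = vehicle and MePR control wells | format = collagen-coated 384-well format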

Test [5] can be described thus: H69AR cell proliferation blockers – human, duplicate replicates, primary screen (AID 580;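 active means viability at or under a set limit in both replicates, limit being median viability minus 3 SD, cut at about 48% in these data, passing the limit was not always enough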;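 further: 100% = mean luminescence of untreated wells and 0% = no signal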). To be noted: H69AR lung tumor cells viability, ATP luminescence, 72 h; at 10 µM; stronger effect = lower value.
Test [6] is described as follows: MRP1 drug-resistance reversers in H69AR cells – cell-based, doxorubicin co-treatment, pilot screen (AID 601;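 active means viability loss from added drug above about 55%, and viability with drug at most 40%, in both replicates, limit read from the data, passing the limit was not always enough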). The conditions noted are these: CellTiter-Glo, 72 h, at 10 µM; for differential viability (reversal): stronger effect = higher value. On the technique in general: In ATP-based viability assays light output follows the ATP content of the culture.
Test [7] in a line: yeast transport mutant growth inhibition pilot in 384-well plates, post-Golgi transport modulator project (AID 636; in the data active means inhibition above about 31%). To be noted: absorbance 615 nm, about 18 h, stronger effect = higher value.
Test [8] is described as follows: growth suppression of yeast trafficking mutant, preliminary HTS, modulators of trafficking downstream of Golgi apparatus project, 1536-format plate, OD 615 nm (AID 637; in the data active means inhibition above about 30%). To be noted: yeast transport mutant growth, absorbance 615 nm, 18 h; stronger effect = higher value.
[9] abbreviates: H69AR cells + 2 uM doxorubicin, measured here: viability with 2 uM doxorubicin, stronger effect = lower value.
[10] abbreviates: H69AR cells, compound alone cytotoxicity.

Chain of Receptor tyrosine-protein kinase erbB-2 (Homo sapiens) (P04626 whole entry, looked up): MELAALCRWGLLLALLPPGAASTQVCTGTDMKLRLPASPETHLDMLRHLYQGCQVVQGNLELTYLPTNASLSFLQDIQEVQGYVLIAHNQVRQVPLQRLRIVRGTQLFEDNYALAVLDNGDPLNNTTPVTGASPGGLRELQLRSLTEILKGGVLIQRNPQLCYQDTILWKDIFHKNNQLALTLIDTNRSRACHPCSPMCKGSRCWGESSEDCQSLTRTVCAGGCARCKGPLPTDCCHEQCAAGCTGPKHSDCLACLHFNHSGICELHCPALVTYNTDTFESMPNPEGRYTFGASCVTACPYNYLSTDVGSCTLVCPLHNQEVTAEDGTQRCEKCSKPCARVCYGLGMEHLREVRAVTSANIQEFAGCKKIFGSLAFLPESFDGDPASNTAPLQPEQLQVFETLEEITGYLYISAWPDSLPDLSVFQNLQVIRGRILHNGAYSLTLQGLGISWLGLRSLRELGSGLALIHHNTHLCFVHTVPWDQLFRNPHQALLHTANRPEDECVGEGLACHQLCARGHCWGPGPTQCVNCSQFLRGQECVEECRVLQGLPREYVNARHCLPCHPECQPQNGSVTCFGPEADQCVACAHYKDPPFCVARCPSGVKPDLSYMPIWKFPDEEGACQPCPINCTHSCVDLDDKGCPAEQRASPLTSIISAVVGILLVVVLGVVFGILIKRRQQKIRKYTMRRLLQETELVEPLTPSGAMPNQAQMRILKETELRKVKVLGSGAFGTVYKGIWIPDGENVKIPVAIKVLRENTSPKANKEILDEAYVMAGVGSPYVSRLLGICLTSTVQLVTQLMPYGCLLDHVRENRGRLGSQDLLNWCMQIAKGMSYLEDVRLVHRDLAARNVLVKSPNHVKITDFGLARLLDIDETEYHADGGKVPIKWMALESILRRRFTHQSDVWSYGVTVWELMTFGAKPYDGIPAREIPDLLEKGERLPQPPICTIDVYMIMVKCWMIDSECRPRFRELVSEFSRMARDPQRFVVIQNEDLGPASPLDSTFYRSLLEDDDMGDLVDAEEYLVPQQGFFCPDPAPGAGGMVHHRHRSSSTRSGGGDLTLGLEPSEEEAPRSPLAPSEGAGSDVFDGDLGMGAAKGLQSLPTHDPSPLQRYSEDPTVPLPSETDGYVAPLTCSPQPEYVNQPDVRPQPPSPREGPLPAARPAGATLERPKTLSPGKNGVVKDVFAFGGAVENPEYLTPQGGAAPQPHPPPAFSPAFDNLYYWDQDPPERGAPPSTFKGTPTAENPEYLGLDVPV

`Cc1sc2ncn3ncnc3c2c1C`: the viability is 91% in test [1]; 91% (inactive) in test [3]; 50.7% (inactive) in test [4]; 90.5% (inactive) in test [5]; 99.2% in test [6] (setting [9]); 90.5% in test [6] (setting [10]). In addition, the Her2 level in test [2] was 96.5% (inactive). In addition, in test [6] (H69AR cells + 2 uM doxorubicin), the differential viability (reversal) is -8.71% (inactive). The inhibition is 6.13% (inactive) in test [7] and 4.26% (inactive) in test [8].

Turning to `CCCCC(c1nnnn1C1CCCC1)N1CCN(C2CCCCC2)CC1` (stereo not given), the viability in test [1] was 81.5%; in test [3], 81.5% (inactive); in test [4] it was 106% (inactive); in test [5], 92.7% (inactive); in test [6] (setting [9]), 72.2%; in test [6] (setting [10]) it was 92.7%. For the same compound, the Her2 level in test [2] is 74% (inactive). In addition, the differential viability (reversal) in test [6] (H69AR cells + 2 uM doxorubicin) is 20.4% (inactive). Besides, the inhibition in test [7] was -6.62% (inactive); in test [8], 1.83% (inactive).

On to `CC1=C/C(=C/N(C)c2ccccc2)C(=O)S1`, for which the viability in test [1] is 109%; in test [3] it was 109% (inactive); in test [4], 79.7% (inactive); in test [5] it was 89.3% (inactive); in test [6] (setting [9]), 85.2%; in test [6] (setting [10]), 89.3%. For the same compound, the Her2 level in test [2] was 94% (inactive). The differential viability (reversal) in test [6] (H69AR cells + 2 uM doxorubicin) is 4.12% (inactive). Besides, the inhibition is 0.41% (inactive) in test [7] and -3.49% (inactive) in test [8].

As for `CCOC(=O)CSc1nnc(-c2cccnc2)n1Cc1ccccc1`, the viability in test [1] is 91.5%; in test [3], 91.5% (inactive); in test [4], 106% (inactive); in test [5], 96.4% (inactive); in test [6] (setting [9]), 96.2%; in test [6] (setting [10]), 96.4%. Besides, the Her2 level in test [2] is 108% (inactive). In addition, the differential viability (reversal) in test [6] (H69AR cells + 2 uM doxorubicin) is 0.125% (inactive). The inhibition in test [7] was 1.45% (inactive); in test [8] it was -12.3% (inactive).

For `COCCOC(=O)C1=C(N)OC2=C(C(=O)CC(C)(C)C2)C1c1cccnc1` (stereo not given), the viability in test [1] was 76%; in test [3], 76% (inactive); in test [4], 101% (inactive); in test [5], 99% (inactive); in test [6] (setting [9]) it was 91.9%; in test [6] (setting [10]) it was 99%. In test [2], the Her2 level was 101% (inactive). Moreover, the differential viability (reversal) in test [6] (H69AR cells + 2 uM doxorubicin) was 7.16% (inactive). The values for the inhibition in test [7] and in test [8] were -5.95% (inactive) and -1.31% (inactive), respectively.

For `O=c1c2c(-c3ccccc3)csc2nc2n1CCC2`, the viability in test [1] is 81%; in test [3], 81% (inactive); in test [4], 77.2% (inactive); in test [5], 79.4% (inactive); in test [6] (setting [9]), 84.4%; in test [6] (setting [10]) it was 79.4%. The Her2 level in test [2] is 99% (inactive). Also, the differential viability (reversal) in test [6] (H69AR cells + 2 uM doxorubicin) was -4.97% (inactive). For the same compound, the inhibition in test [7] is 2.84% (inactive); in test [8], 29.2% (inactive).

`O=C(NCc1cccs1)c1cc2c(s1)-c1ccccc1OC2`: the viability in test [1] was 96%; in test [3], 96% (inactive); in test [4], 76.8% (inactive); in test [5], 94.8% (inactive); in test [6] (setting [9]), 89.7%; in test [6] (setting [10]), 94.8%. In addition, the Her2 level in test [2] is 91.5% (inactive). The differential viability (reversal) in test [6] (H69AR cells + 2 uM doxorubicin) was 5.04% (inactive). For the same compound, the figures for the inhibition in test [7] and in test [8] were -5.2% (inactive) and 3.77% (inactive), respectively.

As to `CCOC(=O)c1[nH]cc(-c2ccccc2)c1N1CCOCC1`, the viability in test [1] is 92.5%; in test [3], 92.5% (inactive); in test [4] it was 98% (inactive); in test [5] it was 94.7% (inactive); in test [6] (setting [9]) it was 85.5%; in test [6] (setting [10]), 94.7%. In addition, the Her2 level in test [2] is 89.5% (inactive). In test [6] (H69AR cells + 2 uM doxorubicin), the differential viability (reversal) was 9.26% (inactive). For the same compound, the inhibition was -2.5% (inactive) in test [7] and 0.55% (inactive) in test [8].

For `COc1ccccc1N1CCN(CCCNC(=O)Nc2ccccc2)CC1`, the viability was 129% in test [1]; 129% (inactive) in test [3]; 84.5% (inactive) in test [4]; 90.3% (inactive) in test [5]; 91.8% in test [6] (setting [9]); 90.3% in test [6] (setting [10]). In addition, in test [2], the Her2 level was 83.5% (inactive). In test [6] (H69AR cells + 2 uM doxorubicin), the differential viability (reversal) was -1.53% (inactive). Further, the inhibition is -2.76% (inactive) in test [7] and -0.48% (inactive) in test [8].

With `CCC(c1nnc(SCC(=O)NCC2CCCO2)n1Cc1ccccc1)N(C)C` (stereo not given), the viability in test [1] was 98.5%; in test [3], 98.5% (inactive); in test [4], 96.8% (inactive); in test [5], 89.2% (inactive); in test [6] (setting [9]), 83.3%; in test [6] (setting [10]), 89.2%. Moreover, the Her2 level in test [2] was 98% (inactive). The differential viability (reversal) in test [6] (H69AR cells + 2 uM doxorubicin) is 5.86% (inactive). The inhibition in test [7] is -7.47% (inactive); in test [8], -1.61% (inactive).

Turning to `CSCCC(NC(=O)c1occc1C)C(=O)O` (stereo not given), the viability in test [1] was 93.5%; in test [3], 93.5% (inactive); in test [4], 103% (inactive); in test [5], 103% (inactive); in test [6] (setting [9]) it was 89.8%; in test [6] (setting [10]), 103%. In addition, the Her2 level in test [2] is 94.5% (inactive). Moreover, in test [6] (H69AR cells + 2 uM doxorubicin), the differential viability (reversal) is 12.8% (inactive). The results for the inhibition in test [7] and in test [8] were -2.63% (inactive) and 2.83% (inactive), respectively.

On to `COc1cc2c(c(OC)c1)C(c1ccncc1)CC(=O)N2` (stereo not given), for which the viability in test [1] was 89%; in test [3], 89% (inactive); in test [4], 91.7% (inactive); in test [5], 111% (inactive); in test [6] (setting [9]), 89.8%; in test [6] (setting [10]), 111%. For the same compound, in test [2], the Her2 level is 96.5% (inactive). In addition, in test [6] (H69AR cells + 2 uM doxorubicin), the differential viability (reversal) is 21.4% (inactive). The inhibition in test [7] was 1.73% (inactive); in test [8], -5.57% (inactive).

Turning to `CCC(=O)Nc1cc(C(=O)NCC2CCCN2CC)c(OC)cc1N(C)C` (stereo not given), the viability was 101% in test [1]; 101% (inactive) in test [3]; 91.8% (inactive) in test [4]; 114% (inactive) in test [5]; 93.9% in test [6] (setting [9]); 114% in test [6] (setting [10]). Also, the Her2 level in test [2] was 111% (inactive). Besides, the differential viability (reversal) in test [6] (H69AR cells + 2 uM doxorubicin) is 19.7% (inactive). In addition, the inhibition is -1.47% (inactive) in test [7] and -3.23% (inactive) in test [8].

Take `COc1cc(C(=O)Nc2ccc(-n3cnnn3)c(C)c2)cc(OC)c1OC`: the viability is 105% in test [1]; 105% (inactive) in test [3]; 99.8% (inactive) in test [4]; 74% (inactive) in test [5]; 98.8% in test [6] (setting [9]); 74% in test [6] (setting [10]). The Her2 level in test [2] was 95.5% (inactive). Also, in test [6] (H69AR cells + 2 uM doxorubicin), the differential viability (reversal) was -24.8% (inactive). The inhibition in test [7] is -2.08% (inactive); in test [8] it was -7.3% (inactive).
